# Reference: ChEMBL document CHEMBL1131053, “Design, synthesis, and pharmacological evaluation of conformationally constrained analogues of N,N'-diaryl- and N-aryl-N-aralkylguanidines as potent inhibitors of neuronal Na+ channels” (J Med Chem, 1998)
# Tests used:
# Glutamate NMDA receptor = experiment: Displacement of [3H]-MK-801 binding to N-methyl-D-aspartate glutamate receptor of rat brain membranes; assay type: cell membranes, Membrane
# Summary of the method: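 Rat brain membrane suspension; inhibition of [3H]MK-801 binding at the NMDA receptor ion-channel site. IC50 taken from displacement curves, Ki reported. Means of at least three separate determinations ± SEM.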
# Mus musculus [1] = experiment: Percent inhibition of convulsions in audiogenic DBA/2 mice at dose 20 mg/kg; assay type: functional
# Summary of the method: (§1)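 Audiogenic DBA/2 mice of either sex, 6.5–12 g, 20–23 days old. Drug or vehicle (0.3 M mannitol, 10 mL/kg) given ip 30 min before a 12 kHz, 120 dB pure tone for 45 s or until respiratory arrest. % inhibition = (MRS control − MRS treatment)/MRS control × 100.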
# [2] = In vitro inhibition of Calcium flux into brain synaptosomes (Values are means of at least three separate determinations); assay type: functional, subcellular, Rattus norvegicus
# Summary of the method: (§2)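 45Ca2+ influx into brain synaptosomes depolarized by elevated K+, adapted from Nachsen and Blaustein. The rapid uptake component is measured, attributed to presynaptic neuronal (likely P-type) Ca2+ channels. Means of at least three determinations ± SEM unless otherwise indicated.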
# [3] = molecular target: T1, Sodium channel protein type 2 subunit alpha (Rattus norvegicus, UniProt P04775); experiment: (§3) In vitro inhibition of [14C]- guanidinium influx in Chinese hamster ovary (CHO) cells expressing rat brain sodium channel type IIA (CNaIIA-1); assay type: functional, cell-based
# T1 sequence (P04775 whole entry): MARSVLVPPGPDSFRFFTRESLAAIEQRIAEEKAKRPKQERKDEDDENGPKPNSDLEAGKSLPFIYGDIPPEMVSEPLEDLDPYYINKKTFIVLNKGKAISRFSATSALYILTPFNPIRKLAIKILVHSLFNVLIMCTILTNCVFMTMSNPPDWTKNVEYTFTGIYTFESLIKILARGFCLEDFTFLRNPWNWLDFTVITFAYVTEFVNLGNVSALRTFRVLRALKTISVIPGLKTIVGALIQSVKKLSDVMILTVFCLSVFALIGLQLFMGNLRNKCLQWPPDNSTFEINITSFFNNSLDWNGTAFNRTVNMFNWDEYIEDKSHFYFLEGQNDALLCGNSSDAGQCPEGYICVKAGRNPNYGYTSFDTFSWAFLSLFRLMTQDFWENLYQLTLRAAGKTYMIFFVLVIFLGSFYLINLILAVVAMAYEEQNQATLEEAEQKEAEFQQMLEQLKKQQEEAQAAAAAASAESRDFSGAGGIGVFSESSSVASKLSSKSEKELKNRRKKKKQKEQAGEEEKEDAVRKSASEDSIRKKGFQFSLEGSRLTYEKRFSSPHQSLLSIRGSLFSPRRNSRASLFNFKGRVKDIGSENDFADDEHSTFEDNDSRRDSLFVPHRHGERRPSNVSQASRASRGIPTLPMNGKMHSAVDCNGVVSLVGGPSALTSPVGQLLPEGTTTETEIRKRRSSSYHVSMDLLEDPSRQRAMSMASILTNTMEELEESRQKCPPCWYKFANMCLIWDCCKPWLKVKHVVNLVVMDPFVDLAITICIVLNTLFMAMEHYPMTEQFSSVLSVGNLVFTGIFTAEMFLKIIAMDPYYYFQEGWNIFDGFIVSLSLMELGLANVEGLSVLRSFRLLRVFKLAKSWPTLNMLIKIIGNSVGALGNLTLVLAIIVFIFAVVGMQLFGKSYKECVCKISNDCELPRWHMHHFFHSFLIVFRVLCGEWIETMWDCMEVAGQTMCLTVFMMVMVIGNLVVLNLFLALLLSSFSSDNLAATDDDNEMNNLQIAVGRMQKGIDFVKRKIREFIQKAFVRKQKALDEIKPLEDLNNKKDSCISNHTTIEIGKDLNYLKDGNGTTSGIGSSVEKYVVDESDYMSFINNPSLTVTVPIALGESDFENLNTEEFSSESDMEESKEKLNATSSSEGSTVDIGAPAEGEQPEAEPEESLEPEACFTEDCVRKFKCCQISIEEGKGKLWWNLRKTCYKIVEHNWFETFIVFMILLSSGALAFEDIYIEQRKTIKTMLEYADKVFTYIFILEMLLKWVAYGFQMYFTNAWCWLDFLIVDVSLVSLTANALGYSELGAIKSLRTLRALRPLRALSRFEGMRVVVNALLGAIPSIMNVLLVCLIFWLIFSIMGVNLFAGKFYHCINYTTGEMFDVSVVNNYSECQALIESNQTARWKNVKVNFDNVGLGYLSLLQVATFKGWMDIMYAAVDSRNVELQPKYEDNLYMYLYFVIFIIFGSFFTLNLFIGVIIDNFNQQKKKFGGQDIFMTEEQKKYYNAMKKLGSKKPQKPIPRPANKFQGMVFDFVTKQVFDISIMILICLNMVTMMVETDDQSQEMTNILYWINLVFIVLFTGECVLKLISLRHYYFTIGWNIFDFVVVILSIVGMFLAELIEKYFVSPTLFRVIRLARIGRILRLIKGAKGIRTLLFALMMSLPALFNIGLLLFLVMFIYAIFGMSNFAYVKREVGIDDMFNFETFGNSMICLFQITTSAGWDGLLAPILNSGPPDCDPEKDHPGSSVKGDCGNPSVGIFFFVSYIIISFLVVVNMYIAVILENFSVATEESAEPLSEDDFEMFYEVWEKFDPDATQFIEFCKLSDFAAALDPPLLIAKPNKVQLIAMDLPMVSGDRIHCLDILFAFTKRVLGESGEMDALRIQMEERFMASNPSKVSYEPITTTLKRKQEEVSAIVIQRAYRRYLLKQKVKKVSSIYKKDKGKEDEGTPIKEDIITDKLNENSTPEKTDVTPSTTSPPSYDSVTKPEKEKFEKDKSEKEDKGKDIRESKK
# Mus musculus [4] = experiment: Percent inhibition of convulsions in audiogenic DBA/2 mice at dose 2 mg/kg; assay type: functional; summary of the method: as §1
# Mus musculus [5] = experiment: Percent inhibition of convulsions in audiogenic DBA/2 mice at dose 10 mg/kg; assay type: functional; summary of the method: as §1
# Mus musculus [6] = experiment: Percent inhibition of convulsions in audiogenic DBA/2 mice at dose 4 mg/kg; assay type: functional; summary of the method: as §1
# [7] = molecular target: T1, Sodium channel protein type 2 subunit alpha; experiment: as §3; assay type: cell-based
# [8] = In vitro inhibition of Calcium flux into brain synaptosomes; assay type: functional, subcellular, Rattus norvegicus; summary of the method: as §2
smiles,measurement,setting,value
CCC(C)c1ccc(NC(=N)Nc2ccc(C(C)CC)cc2)cc1 (configuration not stated),Ki,Glutamate NMDA receptor,4.33 µM
same,inhibition in vivo at 20 mg/kg,Mus musculus [1],69%
CCC(C)c1ccc(N(C)C(=N)N(C)c2ccc(C(C)CC)cc2)cc1 (configuration not stated),IC50,[2],2.5 µM
same,IC50,[3],1 µM
same,Ki,Glutamate NMDA receptor,3.34 µM
same,inhibition in vivo at 20 mg/kg,Mus musculus [1],43%
CCC(C)c1ccc(N2CCCN(c3ccc(C(C)CC)cc3)C2=N)cc1 (configuration not stated),IC50,[2],0.39 µM
same,inhibition in vivo at 2 mg/kg,Mus musculus [4],41%
same,inhibition in vivo at 10 mg/kg,Mus musculus [5],84%
same,inhibition in vivo at 4 mg/kg,Mus musculus [6],75%
same,IC50,[3],0.06 µM
same,Ki,Glutamate NMDA receptor,35.1 µM
Nc1nnc(-c2cccc(Cl)c2Cl)c(N)n1 [LAMOTRIGINE],inhibition in vivo at 10 mg/kg,Mus musculus [5],71%
COc1ccc(/N=C(\N)Nc2ccc3c4c(cccc24)CC3)c2ccccc12,IC50,[2],2.7 µM
same,IC50,[3],1.64 µM
same,Ki,Glutamate NMDA receptor,2.49 µM
same,inhibition in vivo at 20 mg/kg,Mus musculus [1],21%
N/C1=N/c2ccc(cc2)OCCCCCOc2ccc(cc2)N1,IC50,[7],2.9 µM
NC1=Nc2ccccc2CN1c1ccccc1,IC50,[7],9.95 µM
c1ccc(NC2=NCCN2c2ccccc2)cc1,IC50,[7],> 25 µM
CCOc1ccc(NC(=N)Nc2ccc(OCC)cc2)cc1,IC50,[7],3.28 µM
N=C(N)N(Cc1ccccc1)c1ccccc1,IC50,[7],53 µM
N=C(N)N1Cc2ccccc2CCc2ccccc21,IC50,[7],38 µM
N=C(N)N1c2ccccc2CCC1c1ccccc1 (configuration not stated),IC50,[7],17.5 µM
CC(C)c1ccc2c(c1)CCC(c1ccc(C(C)(C)C)cc1)N2C(=N)N (configuration not stated),IC50,[2],0.9 µM
same,inhibition in vivo at 10 mg/kg,Mus musculus [5],22%
same,IC50,[3],0.46 µM
same,Ki,Glutamate NMDA receptor,3.84 µM
same,inhibition in vivo at 20 mg/kg,Mus musculus [1],80%
N=C(Nc1ccccc1)Nc1ccccc1,IC50,[3],> 14 µM
N=C1N(c2ccccc2)CCCN1c1ccccc1,IC50,[7],> 25 µM
CN(c1nc2ccccc2s1)C1CCN(C[C@H](O)COc2ccc(F)c(F)c2)CC1 [LUBELUZOLE],inhibition in vivo at 20 mg/kg,Mus musculus [1],66%
same,IC50,[7],0.26 µM
NC1=NCC(c2ccccc2)N1c1ccccc1 (configuration not stated),IC50,[7],> 24 µM
CCC(C)c1ccc(N(Cc2ccc(C(C)(C)C)cc2)C(=N)N)cc1 (configuration not stated),inhibition in vivo at 10 mg/kg,Mus musculus [5],44%
same,Ki,Glutamate NMDA receptor,3.69 µM
same,inhibition in vivo at 20 mg/kg,Mus musculus [1],81%
same,IC50,[8],2.4 µM
same,IC50,[7],0.62 µM
CCC(C)c1ccc(N2C(N)=NCC2c2ccc(C(C)C)cc2)cc1 (configuration not stated),Ki,Glutamate NMDA receptor,4.41 µM
same,inhibition in vivo at 20 mg/kg,Mus musculus [1],2%
same,IC50,[8],3.5 µM
same,IC50,[7],1.8 µM
N=C1N(c2ccccc2)CCN1c1ccccc1,IC50,[7],14.7 µM
CCC(C)c1ccc(N2CCN(c3ccc(C(C)CC)cc3)C2=N)cc1 (configuration not stated),IC50,[3],0.06 µM
same,Ki,Glutamate NMDA receptor,13.5 µM
same,inhibition in vivo at 20 mg/kg,Mus musculus [1],58%
